Columns and labels:
[1] = molecular target: Epidermal growth factor receptor (Homo sapiens, UniProt P00533); assay: Inhibition of EGFR after 80 mins by radiometric protein kinase assay
[2] = molecular target: Receptor tyrosine-protein kinase erbB-2 (Homo sapiens, UniProt P04626); assay: Inhibition of ERBB2 after 80 mins by radiometric protein kinase assay
Method in brief: (§1)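 The substrate was Poly(Glu,Tyr)4:1. 12 concentrations were run in triplicate with 1% final DMSO, at 30 °C for 80 min. Reactions were stopped with 2% H₃PO₄, washed with 0.9% NaCl, and ³³P incorporation was read by scintillation counting.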

[3] = molecular target: Insulin-like growth factor 1 receptor (Homo sapiens, UniProt P08069); assay: Inhibition of IGF1R after 80 mins by radiometric protein kinase assay
Method in brief: (§2)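 Radiometric [γ-33P]-ATP kinase assay with poly(Glu,Tyr) 4:1 substrate. Reaction run 80 min at 30 °C, stopped with 2% H3PO4 and washed with 0.9% NaCl. 33Pi incorporation counted by microplate scintillation. IC50 from 12 concentrations tested in triplicate, with Z'-factor used as plate control.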

[4] = molecular target: Mast/stem cell growth factor receptor Kit (Homo sapiens, UniProt P10721); assay: Inhibition of KIT after 80 mins by radiometric protein kinase assay; method in brief: as §1
[5] = molecular target: Platelet-derived growth factor receptor alpha (Homo sapiens, UniProt P16234); assay: Inhibition of PDGFRalpha after 80 mins by radiometric protein kinase assay
Method in brief: (§3)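 Radiometric [γ-33P]-ATP kinase assay with poly(Ala,Glu,Lys,Tyr) 6:2:5:1 substrate. Incubated 30 °C for 80 min, then stopped with 2% H3PO4 and washed with 0.9% NaCl. 33Pi incorporation read by scintillation counting. IC50 from 12 concentrations in triplicate; plate quality checked by Z'-factor.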

[6] = molecular target: Platelet-derived growth factor receptor beta (Homo sapiens, UniProt P09619); assay: Inhibition of PDGFRbeta after 80 mins by radiometric protein kinase assay
Angiopoietin-1 receptor = Angiopoietin-1 receptor (Homo sapiens, UniProt Q02763); assay: Inhibition of TIE2 after 80 mins by radiometric protein kinase assay; method in brief: as §3
[7] = molecular target: Vascular endothelial growth factor receptor 1 (Homo sapiens, UniProt P17948); assay: Inhibition of VEGFR1 after 80 mins by radiometric protein kinase assay; method in brief: as §2
[8] = molecular target: T1, Vascular endothelial growth factor receptor 2 (Homo sapiens, UniProt P35968); assay: Inhibition of VEGFR2 after 80 mins by radiometric protein kinase assay; method in brief: as §2
[9] = molecular target: Vascular endothelial growth factor receptor 3 (Homo sapiens, UniProt P35916); assay: Inhibition of VEGFR3 after 80 mins by radiometric protein kinase assay; method in brief: as §2
[10] = molecular target: T1, Vascular endothelial growth factor receptor 2; details: HEK293, 10 uM
[11] = molecular target: T1, Vascular endothelial growth factor receptor 2; details: HEK293, 20 uM

T1 sequence (P35968 whole entry): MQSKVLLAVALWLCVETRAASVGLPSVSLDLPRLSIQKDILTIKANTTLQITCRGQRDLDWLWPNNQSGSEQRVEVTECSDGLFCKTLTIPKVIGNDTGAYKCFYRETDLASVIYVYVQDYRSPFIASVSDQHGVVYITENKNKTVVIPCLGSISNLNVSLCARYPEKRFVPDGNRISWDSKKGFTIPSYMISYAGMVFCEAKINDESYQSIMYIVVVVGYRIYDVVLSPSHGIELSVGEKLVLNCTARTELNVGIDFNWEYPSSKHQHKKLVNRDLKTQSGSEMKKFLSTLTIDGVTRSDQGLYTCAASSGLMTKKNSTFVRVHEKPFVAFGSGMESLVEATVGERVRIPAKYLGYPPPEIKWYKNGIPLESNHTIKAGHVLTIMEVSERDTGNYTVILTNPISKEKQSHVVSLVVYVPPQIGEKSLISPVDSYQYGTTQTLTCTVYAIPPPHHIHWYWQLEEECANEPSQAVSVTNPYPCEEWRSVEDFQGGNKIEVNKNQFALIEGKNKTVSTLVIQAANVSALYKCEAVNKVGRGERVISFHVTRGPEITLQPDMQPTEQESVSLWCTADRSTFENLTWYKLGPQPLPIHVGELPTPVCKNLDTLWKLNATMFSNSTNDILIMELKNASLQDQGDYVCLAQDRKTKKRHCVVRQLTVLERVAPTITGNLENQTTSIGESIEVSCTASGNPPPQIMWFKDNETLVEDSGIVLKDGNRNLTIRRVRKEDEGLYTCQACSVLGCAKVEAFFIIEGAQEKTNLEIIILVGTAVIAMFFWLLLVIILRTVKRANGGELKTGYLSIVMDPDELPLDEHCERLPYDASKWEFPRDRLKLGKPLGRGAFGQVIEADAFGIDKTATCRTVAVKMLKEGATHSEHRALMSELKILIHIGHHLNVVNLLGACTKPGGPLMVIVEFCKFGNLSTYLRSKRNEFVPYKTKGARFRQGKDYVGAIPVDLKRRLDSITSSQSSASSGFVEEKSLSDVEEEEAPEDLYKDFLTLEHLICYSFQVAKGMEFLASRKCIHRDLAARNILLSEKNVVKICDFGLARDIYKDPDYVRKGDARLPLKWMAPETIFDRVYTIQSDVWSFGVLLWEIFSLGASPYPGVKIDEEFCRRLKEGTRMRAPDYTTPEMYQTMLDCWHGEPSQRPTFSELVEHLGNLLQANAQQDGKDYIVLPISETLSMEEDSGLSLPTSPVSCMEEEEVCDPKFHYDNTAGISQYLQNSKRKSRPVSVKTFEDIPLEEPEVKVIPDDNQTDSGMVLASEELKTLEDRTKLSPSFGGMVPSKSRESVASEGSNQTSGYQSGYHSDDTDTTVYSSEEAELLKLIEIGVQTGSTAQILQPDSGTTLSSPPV
Chain of Receptor tyrosine-protein kinase erbB-2 (P04626 whole entry): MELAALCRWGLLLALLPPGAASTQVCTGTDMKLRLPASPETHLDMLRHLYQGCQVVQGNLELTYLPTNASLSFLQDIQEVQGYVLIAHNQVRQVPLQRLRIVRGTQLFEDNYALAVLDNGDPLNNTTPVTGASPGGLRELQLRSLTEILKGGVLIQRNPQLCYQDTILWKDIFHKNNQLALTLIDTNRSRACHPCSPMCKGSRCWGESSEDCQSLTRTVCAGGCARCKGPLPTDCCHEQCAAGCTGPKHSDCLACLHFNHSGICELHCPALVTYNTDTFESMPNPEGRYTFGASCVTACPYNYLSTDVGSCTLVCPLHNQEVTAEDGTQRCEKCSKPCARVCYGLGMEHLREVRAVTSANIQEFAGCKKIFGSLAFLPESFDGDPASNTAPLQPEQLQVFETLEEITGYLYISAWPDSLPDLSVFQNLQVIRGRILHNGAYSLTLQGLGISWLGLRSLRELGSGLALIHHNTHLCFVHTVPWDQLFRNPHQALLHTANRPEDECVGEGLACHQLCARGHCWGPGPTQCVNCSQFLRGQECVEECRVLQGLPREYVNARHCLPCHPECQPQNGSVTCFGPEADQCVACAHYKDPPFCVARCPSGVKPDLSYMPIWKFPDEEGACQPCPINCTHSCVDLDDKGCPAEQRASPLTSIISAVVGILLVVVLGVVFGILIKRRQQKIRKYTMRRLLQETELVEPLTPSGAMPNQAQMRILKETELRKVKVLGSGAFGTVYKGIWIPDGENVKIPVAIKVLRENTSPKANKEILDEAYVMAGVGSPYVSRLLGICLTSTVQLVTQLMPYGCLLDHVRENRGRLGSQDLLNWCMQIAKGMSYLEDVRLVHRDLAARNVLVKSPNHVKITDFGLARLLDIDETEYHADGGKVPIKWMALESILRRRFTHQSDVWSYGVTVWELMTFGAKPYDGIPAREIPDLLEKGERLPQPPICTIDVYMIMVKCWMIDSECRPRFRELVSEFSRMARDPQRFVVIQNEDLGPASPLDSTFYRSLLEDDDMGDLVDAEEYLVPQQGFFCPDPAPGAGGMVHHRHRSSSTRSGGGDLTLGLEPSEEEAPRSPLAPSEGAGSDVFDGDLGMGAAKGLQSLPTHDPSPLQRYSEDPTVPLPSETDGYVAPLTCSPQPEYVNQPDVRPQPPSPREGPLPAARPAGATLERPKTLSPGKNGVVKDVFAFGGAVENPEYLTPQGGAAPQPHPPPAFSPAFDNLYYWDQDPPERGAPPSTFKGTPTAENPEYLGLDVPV
Chain of Insulin-like growth factor 1 receptor (P08069 31-736 limits assumed): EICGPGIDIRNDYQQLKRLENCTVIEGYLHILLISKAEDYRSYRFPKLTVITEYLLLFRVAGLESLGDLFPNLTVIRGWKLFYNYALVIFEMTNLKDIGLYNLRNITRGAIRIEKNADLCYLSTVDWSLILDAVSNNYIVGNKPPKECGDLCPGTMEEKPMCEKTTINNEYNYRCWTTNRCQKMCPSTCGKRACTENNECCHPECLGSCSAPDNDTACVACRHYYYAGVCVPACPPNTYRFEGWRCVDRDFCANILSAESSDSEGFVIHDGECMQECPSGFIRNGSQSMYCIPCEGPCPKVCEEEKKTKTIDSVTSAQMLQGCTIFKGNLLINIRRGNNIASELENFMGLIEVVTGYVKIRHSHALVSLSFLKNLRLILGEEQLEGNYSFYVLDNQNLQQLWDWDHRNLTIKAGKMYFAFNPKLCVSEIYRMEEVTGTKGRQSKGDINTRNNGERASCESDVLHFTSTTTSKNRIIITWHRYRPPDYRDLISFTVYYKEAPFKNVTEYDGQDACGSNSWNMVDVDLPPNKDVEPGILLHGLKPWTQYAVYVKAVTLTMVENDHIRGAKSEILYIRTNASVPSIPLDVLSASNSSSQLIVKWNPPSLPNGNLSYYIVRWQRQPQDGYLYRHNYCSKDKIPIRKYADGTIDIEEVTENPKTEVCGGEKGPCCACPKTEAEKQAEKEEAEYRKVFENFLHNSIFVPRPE
Chain of Insulin-like growth factor 1 receptor (P08069 741-1367 limits assumed): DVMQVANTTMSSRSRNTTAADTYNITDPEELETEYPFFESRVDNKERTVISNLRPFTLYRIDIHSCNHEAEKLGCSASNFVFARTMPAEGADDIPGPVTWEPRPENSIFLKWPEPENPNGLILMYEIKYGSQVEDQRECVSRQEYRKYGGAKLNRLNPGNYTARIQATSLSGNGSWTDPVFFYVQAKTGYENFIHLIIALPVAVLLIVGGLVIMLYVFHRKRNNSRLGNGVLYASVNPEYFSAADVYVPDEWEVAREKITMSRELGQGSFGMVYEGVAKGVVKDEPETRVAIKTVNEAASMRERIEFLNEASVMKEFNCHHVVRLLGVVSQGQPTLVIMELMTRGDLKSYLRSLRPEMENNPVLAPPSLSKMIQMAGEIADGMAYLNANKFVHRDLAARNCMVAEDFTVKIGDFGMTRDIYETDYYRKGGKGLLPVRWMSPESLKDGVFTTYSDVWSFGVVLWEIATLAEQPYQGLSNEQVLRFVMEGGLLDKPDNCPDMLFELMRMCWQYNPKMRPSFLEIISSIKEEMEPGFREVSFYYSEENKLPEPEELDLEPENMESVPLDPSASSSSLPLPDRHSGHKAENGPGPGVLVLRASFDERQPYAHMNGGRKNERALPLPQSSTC
Chain of Platelet-derived growth factor receptor beta (P09619 whole entry): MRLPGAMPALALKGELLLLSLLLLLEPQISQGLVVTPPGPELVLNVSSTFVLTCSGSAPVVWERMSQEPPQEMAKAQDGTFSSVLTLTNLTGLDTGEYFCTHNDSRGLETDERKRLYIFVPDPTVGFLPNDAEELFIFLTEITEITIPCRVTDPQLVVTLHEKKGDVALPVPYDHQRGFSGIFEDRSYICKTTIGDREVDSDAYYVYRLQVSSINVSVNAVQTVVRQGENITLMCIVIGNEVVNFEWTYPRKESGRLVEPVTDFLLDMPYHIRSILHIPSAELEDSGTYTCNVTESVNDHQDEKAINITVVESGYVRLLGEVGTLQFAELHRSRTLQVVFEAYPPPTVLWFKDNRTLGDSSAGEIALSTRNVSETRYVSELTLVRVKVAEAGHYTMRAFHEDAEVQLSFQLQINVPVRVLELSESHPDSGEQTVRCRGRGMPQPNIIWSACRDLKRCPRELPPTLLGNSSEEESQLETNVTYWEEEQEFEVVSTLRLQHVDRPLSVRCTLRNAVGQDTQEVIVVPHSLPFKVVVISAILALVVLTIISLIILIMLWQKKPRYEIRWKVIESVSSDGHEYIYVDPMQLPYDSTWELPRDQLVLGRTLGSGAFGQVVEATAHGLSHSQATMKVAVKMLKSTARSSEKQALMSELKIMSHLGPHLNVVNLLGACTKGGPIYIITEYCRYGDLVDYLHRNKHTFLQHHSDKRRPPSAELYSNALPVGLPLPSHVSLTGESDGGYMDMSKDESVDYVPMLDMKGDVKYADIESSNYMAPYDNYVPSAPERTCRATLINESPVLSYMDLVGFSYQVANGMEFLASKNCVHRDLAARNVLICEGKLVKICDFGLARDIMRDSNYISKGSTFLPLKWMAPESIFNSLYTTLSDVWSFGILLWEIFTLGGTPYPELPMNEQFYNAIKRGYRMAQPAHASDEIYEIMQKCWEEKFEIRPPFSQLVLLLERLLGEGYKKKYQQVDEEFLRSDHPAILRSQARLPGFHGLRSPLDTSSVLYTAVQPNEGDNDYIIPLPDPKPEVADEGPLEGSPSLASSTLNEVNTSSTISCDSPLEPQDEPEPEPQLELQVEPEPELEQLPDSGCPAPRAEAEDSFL

SMILES: COc1cc(C2=C(c3c[nH]c4ccc(Br)cc34)C(=O)NC2=O)cc(OC)c1OC
- IC50 [1]: 5.8 µM
- IC50 [2]: 13.3 µM
- IC50 [3]: 4.24 µM
- IC50 [4]: 3.22 µM
- IC50 [5]: 1.16 µM
- IC50 [6]: 0.9 µM
- IC50 (Angiopoietin-1 receptor): 2.37 µM
- IC50 [7]: 0.0724 µM
- IC50 [8]: 0.0225 µM
- IC50 [9]: 0.021 µM

SMILES: COc1cc(C2=C(c3c[nH]c4ccc(F)cc34)C(=O)NC2=O)cc(OC)c1OC
- IC50 [1]: > 8.48 µM
- IC50 [2]: > 8.48 µM
- IC50 [3]: 8.53 µM
- IC50 [4]: 3.47 µM
- IC50 [5]: 1.8 µM
- IC50 [6]: 2.67 µM
- IC50 (Angiopoietin-1 receptor): 1.57 µM
- IC50 [7]: 0.15 µM
- IC50 [8]: 0.082 µM
- IC50 [9]: 0.066 µM

SMILES: COc1cc(C2=C(c3c[nH]c4ccccc34)C(=O)NC2=O)cc(OC)c1OC [MALEIMIDE]
- Stability [10]: 72 % ID/g
- Stability [11]: 68 % ID/g

— ChEMBL document CHEMBL1158526, “Labeled 3-aryl-4-indolylmaleimide derivatives and their potential as angiogenic PET biomarkers” (Bioorg Med Chem, 2010)
